Measurements reported in ChEMBL document CHEMBL4715736, “Identification of anticancer agents based on the thieno[2,3-b]pyridine and 1H-pyrazole molecular scaffolds” (2016).

system: SF-295; test: Growth inhibition of human SF-295 cells assessed as cell growth at 10 uM incubated for 48 hrs by sulforhodamine B assay relative to control; type: functional; details: read-out: Activity
Summary of the method: (§1)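 Run by the NCI Developmental Therapeutics Program as part of its 60-line human tumour panel. Each compound tested at a single 10 µM dose. Growth expressed as % relative to untreated control cells (100%).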

**Q.** Which growth at 10 µM does the source give for `Cc1ccc(NC(=O)c2sc3nc4c(cc3c2N)C(=O)CCC4)cc1C` here?
**A.** 8.72%

system: MOLT-4; test: Growth inhibition of human MOLT-4 cells assessed as cell growth at 10 uM incubated for 48 hrs by sulforhodamine B assay relative to control; type: functional; details: read-out: Activity
Summary of the method: (§2)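 Submitted to the NCI Developmental Therapeutics Program for the NCI60 human tumour cell line panel. First screen at a single 10 µM concentration. Read-out is growth relative to untreated control cells set at 100%.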

**Q.** Which growth at 10 µM does the source give for `Cc1ccc(NC(=O)c2sc3nc4c(cc3c2N)C(=O)CCC4)cc1C` here?
**A.** 27.6%

system: NCI-H460; test: Growth inhibition of human NCI-H460 cells assessed as cell growth at 10 uM incubated for 48 hrs by sulforhodamine B assay relative to control; type: functional; details: read-out: Activity; summary of the method: as §2

**Q.** Which growth at 10 µM does the source give for `Cc1ccc(NC(=O)c2sc3nc4c(cc3c2N)C(=O)CCC4)cc1C` here?
**A.** 4%

system: A549; test: Growth inhibition of human A549/ATCC cells assessed as cell growth at 10 uM incubated for 48 hrs by sulforhodamine B assay relative to control; type: functional; details: read-out: Activity
Summary of the method: (§3)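 NCI Developmental Therapeutics Program NCI60 panel. Compounds that were active in the 10 µM one-dose screen went on to dose–response testing. Growth at each concentration is expressed relative to untreated control (100%). GI50 (concentration giving 50% of maximal inhibition of proliferation) and TGI (concentration giving total growth inhibition) were derived from the curves.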

**Q.** `Cc1ccc(NC(=O)c2sc3nc4c(cc3c2N)C(=O)CCC4)cc1C` was tested. Which growth at 10 µM did it give?
**A.** 19.5%

system: OVCAR-3; test: Growth inhibition of human OVCAR-3 cells assessed as cell growth at 10 uM incubated for 48 hrs by sulforhodamine B assay relative to control; type: functional; details: read-out: Activity; summary of the method: as §1

**Q.** For `Cc1ccc(NC(=O)c2sc3nc4c(cc3c2N)C(=O)CCC4)cc1C`, which growth at 10 µM is on record?
**A.** -17%

system: NCI-H226; test: Growth inhibition of human NCI-H226 cells assessed as cell growth at 10 uM incubated for 48 hrs by sulforhodamine B assay relative to control; type: functional; details: read-out: Activity; summary of the method: as §2

**Q.** Which growth at 10 µM does the source give for `Cc1ccc(NC(=O)c2sc3nc4c(cc3c2N)C(=O)CCC4)cc1C` here?
**A.** 56%

system: A498; test: Growth inhibition of human A498 cells assessed as cell growth at 10 uM incubated for 48 hrs by sulforhodamine B assay relative to control; type: functional; details: read-out: Activity; summary of the method: as §3

**Q.** For `Cc1ccc(NC(=O)c2sc3nc4c(cc3c2N)C(=O)CCC4)cc1C`, which growth at 10 µM is on record?
**A.** -16%

system: HOP-62; test: Growth inhibition of human HOP-62 cells assessed as cell growth at 10 uM incubated for 48 hrs by sulforhodamine B assay relative to control; type: functional; details: read-out: Activity; summary of the method: as §2

**Q.** For `Cc1ccc(NC(=O)c2sc3nc4c(cc3c2N)C(=O)CCC4)cc1C`, which growth at 10 µM is on record?
**A.** 23.6%

system: CCRF-CEM; test: Growth inhibition of human CCRF-CEM cells assessed as cell growth at 10 uM incubated for 48 hrs by sulforhodamine B assay relative to control; type: functional; details: read-out: Activity; summary of the method: as §3

**Q.** `Cc1ccc(NC(=O)c2sc3nc4c(cc3c2N)C(=O)CCC4)cc1C` was tested. Which growth at 10 µM did it give?
**A.** -6%

system: UACC-257; test: Growth inhibition of human UACC-257 cells assessed as cell growth at 10 uM incubated for 48 hrs by sulforhodamine B assay relative to control; type: functional; details: read-out: Activity; summary of the method: as §1

**Q.** For `Cc1ccc(NC(=O)c2sc3nc4c(cc3c2N)C(=O)CCC4)cc1C`, which growth at 10 µM is on record?
**A.** 54.2%

system: MDA-MB-468; test: Growth inhibition of human MDA-MB-468 cells assessed as cell growth at 10 uM incubated for 48 hrs by sulforhodamine B assay relative to control; type: functional; details: read-out: Activity; summary of the method: as §2

**Q.** Which growth at 10 µM does the source give for `Cc1ccc(NC(=O)c2sc3nc4c(cc3c2N)C(=O)CCC4)cc1C` here?
**A.** 4%

system: HCT-15; test: Growth inhibition of human HCT-15 cells assessed as cell growth at 10 uM incubated for 48 hrs by sulforhodamine B assay relative to control; type: functional; details: read-out: Activity; summary of the method: as §2

**Q.** `Cc1ccc(NC(=O)c2sc3nc4c(cc3c2N)C(=O)CCC4)cc1C` was tested. Which growth at 10 µM did it give?
**A.** 27%

system: HL-60(TB); test: Growth inhibition of human HL-60(TB) cells assessed as cell growth at 10 uM incubated for 48 hrs by sulforhodamine B assay relative to control; type: functional; details: read-out: Activity
Summary of the method: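 Screened by the NCI Developmental Therapeutics Program on its panel of 60 human tumour cell lines. Compounds were first tested at a single 10 µM dose, and compounds active there went to dose-response curves. Growth is expressed relative to untreated control (100%). GI50 (50% of maximal proliferation inhibition) and TGI (total growth inhibition) were derived from the dose-response data.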

**Q.** How did the growth at 10 µM turn out when `Cc1ccc(NC(=O)c2sc3nc4c(cc3c2N)C(=O)CCC4)cc1C` was run?
**A.** -21%

system: NCI-H322M; test: Growth inhibition of human NCI-H322M cells assessed as cell growth at 10 uM incubated for 48 hrs by sulforhodamine B assay relative to control; type: functional; details: read-out: Activity; summary of the method: as §2

**Q.** `Cc1ccc(NC(=O)c2sc3nc4c(cc3c2N)C(=O)CCC4)cc1C` was tested. Which growth at 10 µM did it give?
**A.** 35%

system: SF-539; test: Growth inhibition of human SF-539 cells assessed as cell growth at 10 uM incubated for 48 hrs by sulforhodamine B assay relative to control; type: functional; details: read-out: Activity; summary of the method: as §1

**Q.** `Cc1ccc(NC(=O)c2sc3nc4c(cc3c2N)C(=O)CCC4)cc1C` was tested. Which growth at 10 µM did it give?
**A.** -18%

system: MDA-MB-435; test: Growth inhibition of human MDA-MB-435 cells assessed as cell growth at 10 uM incubated for 48 hrs by sulforhodamine B assay relative to control; type: functional; details: read-out: Activity; summary of the method: as §2

**Q.** How did the growth at 10 µM turn out when `Cc1ccc(NC(=O)c2sc3nc4c(cc3c2N)C(=O)CCC4)cc1C` was run?
**A.** -67%

system: SN12C; test: Growth inhibition of human SN12C cells assessed as cell growth at 10 uM incubated for 48 hrs by sulforhodamine B assay relative to control; type: functional; details: read-out: Activity; summary of the method: as §1

**Q.** For `Cc1ccc(NC(=O)c2sc3nc4c(cc3c2N)C(=O)CCC4)cc1C`, which growth at 10 µM is on record?
**A.** 35%

system: RXF 393; test: Growth inhibition of human RXF 393 cells assessed as cell growth at 10 uM incubated for 48 hrs by sulforhodamine B assay relative to control; type: functional; details: read-out: Activity; summary of the method: as §1

**Q.** With `Cc1ccc(NC(=O)c2sc3nc4c(cc3c2N)C(=O)CCC4)cc1C` as the molecule, how does the growth at 10 µM read?
**A.** -18%

system: NCI/ADR-RES; test: Growth inhibition of human NCI/ADR-RES cells assessed as cell growth at 10 uM incubated for 48 hrs by sulforhodamine B assay relative to control; type: functional; details: read-out: Activity; summary of the method: as §2

**Q.** For `Cc1ccc(NC(=O)c2sc3nc4c(cc3c2N)C(=O)CCC4)cc1C`, which growth at 10 µM is on record?
**A.** 9%

system: M14; test: Growth inhibition of human M14 cells assessed as cell growth at 10 uM incubated for 48 hrs by sulforhodamine B assay relative to control; type: functional; details: read-out: Activity; summary of the method: as §2

**Q.** How did the growth at 10 µM turn out when `Cc1ccc(NC(=O)c2sc3nc4c(cc3c2N)C(=O)CCC4)cc1C` was run?
**A.** -23%

system: SNB-75; test: Growth inhibition of human SNB-75 cells assessed as cell growth at 10 uM incubated for 48 hrs by sulforhodamine B assay relative to control; type: functional; details: read-out: Activity; summary of the method: as §1

**Q.** Which growth at 10 µM does the source give for `Cc1ccc(NC(=O)c2sc3nc4c(cc3c2N)C(=O)CCC4)cc1C` here?
**A.** -10.3%

system: IGROV-1; test: Growth inhibition of human IGROV-1 cells assessed as cell growth at 10 uM incubated for 48 hrs by sulforhodamine B assay relative to control; type: functional; details: read-out: Activity; summary of the method: as §2

**Q.** `Cc1ccc(NC(=O)c2sc3nc4c(cc3c2N)C(=O)CCC4)cc1C` was tested. Which growth at 10 µM did it give?
**A.** 23.9%

system: Hs-578T; test: Growth inhibition of human Hs-578T cells assessed as cell growth at 10 uM incubated for 48 hrs by sulforhodamine B assay relative to control; type: functional; details: read-out: Activity; summary of the method: as §2

**Q.** `Cc1ccc(NC(=O)c2sc3nc4c(cc3c2N)C(=O)CCC4)cc1C` was tested. Which growth at 10 µM did it give?
**A.** 18%

system: HOP-92; test: Growth inhibition of human HOP-92 cells assessed as cell growth at 10 uM incubated for 48 hrs by sulforhodamine B assay relative to control; type: functional; details: read-out: Activity; summary of the method: as §2

**Q.** `Cc1ccc(NC(=O)c2sc3nc4c(cc3c2N)C(=O)CCC4)cc1C` was tested. Which growth at 10 µM did it give?
**A.** 50%

system: SK-MEL-28; test: Growth inhibition of human SK-MEL-28 cells assessed as cell growth at 10 uM incubated for 48 hrs by sulforhodamine B assay relative to control; type: functional; details: read-out: Activity; summary of the method: as §1

**Q.** For `Cc1ccc(NC(=O)c2sc3nc4c(cc3c2N)C(=O)CCC4)cc1C`, which growth at 10 µM is on record?
**A.** 37.3%

system: U-251; test: Growth inhibition of human U-251 cells assessed as cell growth at 10 uM incubated for 48 hrs by sulforhodamine B assay relative to control; type: functional; details: read-out: Activity; summary of the method: as §1

**Q.** Which growth at 10 µM does the source give for `Cc1ccc(NC(=O)c2sc3nc4c(cc3c2N)C(=O)CCC4)cc1C` here?
**A.** 10%

system: HCT-116; test: Growth inhibition of human HCT-116 cells assessed as cell growth at 10 uM incubated for 48 hrs by sulforhodamine B assay relative to control; type: functional; details: read-out: Activity; summary of the method: as §2

**Q.** How did the growth at 10 µM turn out when `Cc1ccc(NC(=O)c2sc3nc4c(cc3c2N)C(=O)CCC4)cc1C` was run?
**A.** 23%

system: OVCAR-5; test: Growth inhibition of human OVCAR-5 cells assessed as cell growth at 10 uM incubated for 48 hrs by sulforhodamine B assay relative to control; type: functional; details: read-out: Activity; summary of the method: as §1

**Q.** With `Cc1ccc(NC(=O)c2sc3nc4c(cc3c2N)C(=O)CCC4)cc1C` as the molecule, how does the growth at 10 µM read?
**A.** 21%

system: SK-MEL-5; test: Growth inhibition of human SK-MEL-5 cells assessed as cell growth at 10 uM incubated for 48 hrs by sulforhodamine B assay relative to control; type: functional; details: read-out: Activity; summary of the method: as §1

**Q.** How did the growth at 10 µM turn out when `Cc1ccc(NC(=O)c2sc3nc4c(cc3c2N)C(=O)CCC4)cc1C` was run?
**A.** 16%

system: KM12; test: Growth inhibition of human KM12 cells assessed as cell growth at 10 uM incubated for 48 hrs by sulforhodamine B assay relative to control; type: functional; details: read-out: Activity; summary of the method: as §2

**Q.** Which growth at 10 µM does the source give for `Cc1ccc(NC(=O)c2sc3nc4c(cc3c2N)C(=O)CCC4)cc1C` here?
**A.** 19.5%

system: Malme-3M; test: Growth inhibition of human Malme-3M cells assessed as cell growth at 10 uM incubated for 48 hrs by sulforhodamine B assay relative to control; type: functional; details: read-out: Activity; summary of the method: as §2

**Q.** `Cc1ccc(NC(=O)c2sc3nc4c(cc3c2N)C(=O)CCC4)cc1C` was tested. Which growth at 10 µM did it give?
**A.** 47%

system: UO-31; test: Growth inhibition of human UO-31 cells assessed as cell growth at 10 uM incubated for 48 hrs by sulforhodamine B assay relative to control; type: functional; details: read-out: Activity; summary of the method: as §1

**Q.** With `Cc1ccc(NC(=O)c2sc3nc4c(cc3c2N)C(=O)CCC4)cc1C` as the molecule, how does the growth at 10 µM read?
**A.** 45%
